Experimental data gathered from unrelated publications.
Lines come from different studies, so protocols differ.
Organism: Bacillus cereus

| Compound | assay | test system | measurement | result |
| --- | --- | --- | --- | --- |
| CC(=O)NC[C@H]1CN(c2ccc(N3CCOCC3)c(F)c2)C(=O)O1 | microbial growth, broth dilution | ATCC13061 | MIC | 1 µg/mL |
| O=C1NC(=S)S/C1=C\c1ccc(-c2ccc(N(c3ccccc3)c3ccccc3)cc2)cc1 | microbial killing, broth dilution | ATCC10876 | MBC | > 1000 µg/mL |
| O=C(O)c1cn(C2CC2)c2cc(N3CCNCC3)c(F)cc2c1=O | microbial growth |  | MIC | 1.56 µM |
| O=C(Nc1ccc(S(=O)(=O)c2nccs2)cc1)c1cc(N=Nc2nccs2)ccc1O | microbial growth, broth dilution |  | MIC | 200 µg/mL |
| CNC(=O)[C@@H](C)[C@H]1C(=O)/C(=C(O)/C=C/C(C)=C/[C@@H](C)[C@H]2O[C@@]3(C)O[C@H](C=C[C@@]34CO4)[C@@H]2C)C(=O)N1[C@@H]1CC[C@H](O)[C@H](C)O1 | microbial growth |  | MIC | > 100 µM |
| O=C(O)CN1C(=O)/C(=C/c2ccc(-c3ccc(N(c4ccccc4)c4ccccc4)cc3)c3ccccc23)NC1=S | microbial growth, broth dilution | ATCC10876 | MIC | > 1000 µg/mL |
| Nc1ccc(-c2nc(-c3ccc(Oc4ccc(C(F)(F)F)cc4)cc3)no2)cc1 | microbial growth, broth dilution | ATCC13061 | MIC | 4 µg/mL |
| CO[C@H]1O[C@H](COC(c2ccccc2)(c2ccccc2)c2ccccc2)[C@@H](OC(=O)c2ccc(C(C)(C)C)cc2)[C@H](OC(=O)c2ccc(C(C)(C)C)cc2)[C@H]1OC(=O)c1ccc(C(C)(C)C)cc1 | microbial growth, broth dilution |  | MIC | 0.75 µg/mL |
| CN[C@H](CC(C)C)C(=O)N[C@H]1C(=O)N[C@@H](CC(N)=O)C(=O)N[C@H]2C(=O)N[C@H]3C(=O)N[C@H](C(=O)N[C@H](C(=O)O)c4cc(O)cc(O)c4-c4cc3ccc4O)[C@H](O)c3ccc(c(Cl)c3)Oc3cc2cc(c3O[C@@H]2O[C@H](CO)[C@@H](O)[C@H](O)[C@H]2O[C@H]2C[C@](C)(N)[C@H](O)[C@H](C)O2)Oc2ccc(cc2Cl)[C@H]1O | microbial growth, broth dilution | ATCC13061 | MIC | 1 µg/mL |
| O=C(O)CN1C(=O)/C(=C/c2c3ccccc3c(-c3ccc(N(c4ccccc4)c4ccccc4)cc3)c3ccccc23)SC1=S | microbial killing, broth dilution | ATCC10876 | MBC | > 1000 µg/mL |
